Here are results for 3 molecules from ChEMBL document CHEMBL2346608, “New annelated thieno[2,3-e][1,2,3]triazolo[1,5-a]pyrimidines, with potent anticancer activity, designed through VLAK protocol” (2013).

Common to all, as to format: functional
Experiment [1] relates to BT-549. The experiment is described as follows: Antiproliferative activity against human BT549 cells after 48 hrs by sulforhodamine B assay. The settings on record: BT-549, 48 h. Summed up: (§1)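 Cells grown in RPMI 1640 with 5% FBS and 2 mM L-glutamine, plated at 5000–40,000 cells/well and preincubated 24 h at 37 °C, 5% CO2. Five drug concentrations (10-fold or ½-log dilutions from DMSO stocks) applied for 48 h. TCA-fixed (final 10% adherent, 16% suspension), SRB-stained, A515 read. Growth versus time-zero and control wells gave GI50, TGI, LC50.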
A general note: The SRB assay estimates cell density from bound dye.

Experiment [2] concerns SR. The experiment is described as follows: Antiproliferative activity against human SR cells after 48 hrs by sulforhodamine B assay. As to conditions: for TGI: read-out: pTGI (converted). A digest of the protocol: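 Cells in RPMI 1640 with 5% FBS and 2 mM L-glutamine were seeded at 5000–40,000/well according to doubling time and preincubated 24 h at 37 °C in 5% CO2. Time-zero plates were TCA-fixed when drug was added. Five 10-fold or ½-log dilutions from DMSO stocks were added for 48 h. After SRB staining, A515 was read and GI50 derived from [(Ti−Tz)/(C−Tz)]×100 = 50.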

Experiment [3] relates to IGROV-1. The experiment is described as follows: Antiproliferative activity against human IGROV1 cells after 48 hrs by sulforhodamine B assay. The settings on record: IGROV-1, 48 h; for TGI: read-out: pTGI (converted). A digest of the protocol: as §1

Bounds are passed on as bounds.

Usually GI50 stands for the concentration giving 50% growth inhibition. A higher GI50 goes with lower sensitivity of the cells. Molecule `O=C(CCCn1c(=O)c2sc3ccccc3c2n2nnc(-c3ccccc3)c12)NCCc1c[nH]cn1` gave a 50% growth inhibitory concentration (GI50) in experiment [1] of 17.4 µM. Moreover, the CC50 in experiment [1] (read-out: pLC50 (the source's name) (converted)) was more than 100 µM. Further, in experiment [1] (read-out: pTGI (converted)), the TGI is 41.7 µM.

The term LC50 denotes the concentration lethal to half of the exposed cells or organisms. A lower LC50 goes with greater toxicity. Turning to `O=C(CCCn1c(=O)c2sc3ncccc3c2n2nnc(-c3ccccc3)c12)NCCc1c[nH]cn1`, in experiment [2], the GI50 was 2.51 µM, the LC50 (50% lethal concentration) is more than 100 µM and the TGI is 6.17 µM. In experiment [3], the GI50 was 9.55 µM, the 50% lethal concentration (LC50) was 75.9 µM and the TGI was 27.5 µM.

`CN1CCN(CCCn2c(=O)c3sc4ncccc4c3n3nnc(-c4ccccc4)c23)CC1`: in experiment [2], halving of growth (GI50) required 1.1 µM, the LC50 (50% lethal concentration) is 12 µM and the TGI is 2.57 µM. Further, in experiment [3], it took 5.89 µM to inhibit growth by half (GI50), the LC50 was 32.4 µM and the TGI was 13.8 µM.
